Test results reported in ChEMBL document CHEMBL2401649, “Cyclic enkephalins with a diversely substituted guanidine bridge or a thiourea bridge: synthesis, biological and structural evaluations” (J Med Chem, 2013).

Experiments:
[1] = target: Mu-type opioid receptor (Cavia porcellus, UniProt P97266); experiment: Agonist activity at mu opioid receptor in guinea pig ileum; format: tissue-based
Method in brief: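 Isolated guinea pig ileum (MOR) and mouse vas deferens (DOR) bioassays; Leu-enkephalin dose-response curve run as standard on each preparation, test IC50 values normalized to it.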

[2] = target: Kappa-type opioid receptor (Cavia porcellus, UniProt P41144); experiment: Displacement of [3H]-U69,593 from kappa opioid receptor in guinea pig brain membranes after 2 hrs by liquid scintillation counting analysis; format: cell membranes, Membrane
Kappa-type opioid receptor, sequence (P41144 whole entry): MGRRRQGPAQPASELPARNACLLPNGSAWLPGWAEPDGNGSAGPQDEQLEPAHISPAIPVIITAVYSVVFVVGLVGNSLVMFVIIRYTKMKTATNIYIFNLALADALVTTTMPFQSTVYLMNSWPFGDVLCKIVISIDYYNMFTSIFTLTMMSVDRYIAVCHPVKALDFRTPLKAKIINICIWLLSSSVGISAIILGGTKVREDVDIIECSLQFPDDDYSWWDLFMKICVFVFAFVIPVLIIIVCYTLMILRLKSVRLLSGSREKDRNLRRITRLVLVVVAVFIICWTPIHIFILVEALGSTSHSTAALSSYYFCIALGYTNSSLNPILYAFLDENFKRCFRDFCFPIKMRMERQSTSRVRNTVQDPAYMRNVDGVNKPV
Method in brief: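 Guinea pig brain membranes incubated 2 h at 0 °C with 0.80 nM [3H]U69,593 plus competitor. IC50 taken from log-dose displacement curves.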

[3] = target: T1, Mu-type opioid receptor (Rattus norvegicus, UniProt P33535); experiment: Agonist activity at mu opioid receptor in rat brain membranes assessed as stimulation of [35S]GTPgammaS binding after 60 mins in presence of GDP; format: functional, cell membranes
T1 sequence (P33535 whole entry): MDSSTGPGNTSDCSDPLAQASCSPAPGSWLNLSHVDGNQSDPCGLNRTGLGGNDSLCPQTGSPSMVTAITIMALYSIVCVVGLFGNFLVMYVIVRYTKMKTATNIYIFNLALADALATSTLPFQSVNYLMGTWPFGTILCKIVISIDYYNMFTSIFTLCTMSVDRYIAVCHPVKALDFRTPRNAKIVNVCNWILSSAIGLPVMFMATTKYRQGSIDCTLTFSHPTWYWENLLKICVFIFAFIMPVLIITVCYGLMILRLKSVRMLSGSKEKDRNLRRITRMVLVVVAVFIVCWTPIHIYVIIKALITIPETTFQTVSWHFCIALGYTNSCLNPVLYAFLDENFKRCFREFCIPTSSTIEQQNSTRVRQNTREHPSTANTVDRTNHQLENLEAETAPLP

[4] = species on record: Rattus norvegicus; experiment: Selectivity ratio of Ki for delta opioid receptor in Wistar rat brain membranes to Ki for mu opioid receptor in Wistar rat brain membranes; format: cell membranes; settings: Membrane
[5] = target: T1, Mu-type opioid receptor; experiment: Displacement of [3H]-DAMGO from mu opioid receptor in Wistar rat brain membranes after 45 mins by liquid scintillation counting analysis; format: cell membranes, Membrane
[6] = target: Delta-type opioid receptor (Rattus norvegicus, UniProt P33533); experiment: Displacement of [3H]-DIDI from delta opioid receptor in Wistar rat brain membranes after 45 mins by liquid scintillation counting analysis; format: cell membranes, Membrane
Delta-type opioid receptor, sequence (P33533 whole entry): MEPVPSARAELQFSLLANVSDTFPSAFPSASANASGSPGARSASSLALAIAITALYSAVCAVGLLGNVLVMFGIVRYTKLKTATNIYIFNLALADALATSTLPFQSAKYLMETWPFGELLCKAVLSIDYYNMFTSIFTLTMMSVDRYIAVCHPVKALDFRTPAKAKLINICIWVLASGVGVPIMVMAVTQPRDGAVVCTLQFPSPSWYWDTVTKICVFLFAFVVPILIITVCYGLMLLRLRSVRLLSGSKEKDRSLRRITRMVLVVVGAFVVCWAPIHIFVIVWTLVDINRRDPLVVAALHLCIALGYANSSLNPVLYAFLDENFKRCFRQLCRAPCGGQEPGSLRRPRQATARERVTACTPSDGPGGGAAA

Mu-type opioid receptor (Cavia porcellus, UniProt P97266), sequence (P97266 whole entry): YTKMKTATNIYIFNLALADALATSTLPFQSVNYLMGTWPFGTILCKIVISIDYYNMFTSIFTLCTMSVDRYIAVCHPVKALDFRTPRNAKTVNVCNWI

`NC(=O)[C@@H]1CNC(=S)NC[C@@H](NC(=O)[C@@H](N)Cc2ccc(O)cc2)C(=O)NCC(=O)N[C@@H](Cc2ccccc2)C(=O)N1` (stereo in doubt; 7a) was tested, and the IC50 [1] was 1.76 nM.

`NC(=O)[C@@H]1C/N=C(/N2CCCC2)NC[C@@H](NC(=O)[C@@H](N)Cc2ccc(O)cc2)C(=O)NCC(=O)N[C@@H](Cc2ccccc2)C(=O)N1` (stereo in doubt; 13c) showed a Ki [2] of over 500 nM and an EC50 ([3]; read-out: pEC50 (converted)) of 4790 nM.

For `NC(=O)[C@@H]1C/N=C(/N2CCCC2)NC[C@@H](NC(=O)[C@@H](N)Cc2ccc(O)cc2)C(=O)NCC(=O)N[C@@H](Cc2ccccc2)C(=O)N1` (stereo in doubt; 13b), the Ki [2] was over 500 nM and the EC50 ([3]; read-out: pEC50 (converted)) was 2820 nM.

Work on `C/N=C1/NCCC[C@@H](C(N)=O)NC(=O)[C@H](CC(C)C)NC(=O)[C@H](Cc2ccccc2)NC(=O)CNC(=O)[C@H](NC(=O)[C@@H](N)Cc2ccc(O)cc2)CCCN1` yielded a Ki [2] of over 300 nM, a Ratio Ki [4] of 10.3 and an IC50 [5] of 24 nM. The Ki [5] was 17.9 nM, the EC50 ([3]; read-out: EC50) was 1230 nM and the IC50 [6] was 245 nM. The Ki [6] was 185 nM.

For `NC(=O)[C@@H]1C/N=C(/N2CCCC2)NC[C@@H](NC(=O)[C@@H](N)Cc2ccc(O)cc2)C(=O)NCC(=O)N[C@@H](Cc2ccccc2)C(=O)N1` (stereo in doubt; 13a), the Ki [2] was over 500 nM and the EC50 ([3]; read-out: pEC50 (converted)) was 1070 nM.

For `CC(C)C[C@@H]1NC(=O)[C@H](Cc2ccccc2)NC(=O)CNC(=O)[C@H](NC(=O)[C@@H](N)Cc2ccc(O)cc2)CCCNC(=S)NCCC[C@@H](C(N)=O)NC1=O`, the Ratio Ki [4] was 8.3, the IC50 [5] was 12.3 nM and the Ki [5] was 9.1 nM. The EC50 ([3]; read-out: EC50) was 589 nM, the EC50 ([3]; read-out: pEC50 (converted)) was 603 nM and the IC50 [6] was 97.7 nM. The Ki [6] was 75.7 nM.

Molecule `NC(=O)[C@@H]1C/N=C(/N2CCCCC2)NC[C@@H](NC(=O)[C@@H](N)Cc2ccc(O)cc2)C(=O)NCC(=O)N[C@@H](Cc2ccccc2)C(=O)N1` (stereo in doubt; 14b) has an EC50 ([3]; read-out: pEC50 (converted)) of 4170 nM and an IC50 [6] of 4900 nM.

`NC(=O)[C@@H]1C/N=C(/N2CCCCC2)NC[C@@H](NC(=O)[C@@H](N)Cc2ccc(O)cc2)C(=O)NCC(=O)N[C@@H](Cc2ccccc2)C(=O)N1` (stereo in doubt; 14a) was tested, and the EC50 ([3]; read-out: pEC50 (converted)) was 1450 nM and the IC50 [1] was 398 nM.

With `CN/C1=N/C[C@@H](C(N)=O)NC(=O)[C@H](Cc2ccccc2)NC(=O)CNC(=O)[C@H](NC(=O)[C@@H](N)Cc2ccc(O)cc2)CN1` (stereo in doubt; 10b) the EC50 ([3]; read-out: pEC50 (converted)) was 1620 nM.

With `CN/C1=N/C[C@@H](C(N)=O)NC(=O)[C@H](Cc2ccccc2)NC(=O)CNC(=O)[C@H](NC(=O)[C@@H](N)Cc2ccc(O)cc2)CN1` (stereo in doubt; 10a) the EC50 ([3]; read-out: pEC50 (converted)) was 282 nM.

For `CC(C)C[C@@H]1NC(=O)[C@H](Cc2ccccc2)NC(=O)CNC(=O)[C@H](NC(=O)[C@@H](N)Cc2ccc(O)cc2)CCCN/C(N2CCCC2)=N\CCC[C@@H](C(N)=O)NC1=O`, the Ratio Ki [4] was 3.6, the IC50 [5] was 234 nM and the Ki [5] was 175 nM. It also gave an EC50 ([3]; read-out: EC50) of 8000 nM, an EC50 ([3]; read-out: pEC50 (converted)) of 8130 nM and an IC50 [6] of 832 nM. It also gave a Ki [6] of 628 nM.

Molecule `NC(=O)[C@@H]1C/N=C(/N2CCCCC2)NC[C@@H](NC(=O)[C@@H](N)Cc2ccc(O)cc2)C(=O)NCC(=O)N[C@@H](Cc2ccccc2)C(=O)N1` (stereo in doubt; 14c) has an EC50 ([3]; read-out: pEC50 (converted)) of 7590 nM and a Ki [6] of 3500 nM.

Work on `CN(C)/C1=N/C[C@@H](C(N)=O)NC(=O)[C@H](Cc2ccccc2)NC(=O)CNC(=O)[C@H](NC(=O)[C@@H](N)Cc2ccc(O)cc2)CN1` yielded an EC50 ([3]; read-out: EC50) of 1830 nM.

For `CC(C)C[C@@H]1NC(=O)[C@H](Cc2ccccc2)NC(=O)CNC(=O)[C@H](NC(=O)[C@@H](N)Cc2ccc(O)cc2)CCCN/C(N(C)C)=N\CCC[C@@H](C(N)=O)NC1=O`, the Ki [2] was over 500 nM, the Ratio Ki [4] was 10.2 and the IC50 [5] was 19.5 nM. For the same molecule, the Ki [5] was 14.3 nM, the EC50 ([3]; read-out: EC50) was 1520 nM and the EC50 ([3]; read-out: pEC50 (converted)) was 1550 nM. For the same molecule, the IC50 [6] was 195 nM and the Ki [6] was 146 nM.

`CS/C1=N/CCC[C@@H](C(N)=O)NC(=O)[C@H](CC(C)C)NC(=O)[C@H](Cc2ccccc2)NC(=O)CNC(=O)[C@H](NC(=O)[C@@H](N)Cc2ccc(O)cc2)CCCN1` was tested, and the Ratio Ki [4] was 9.1, the IC50 [5] was 28.8 nM and the Ki [5] was 21 nM. For the same molecule, the EC50 ([3]; read-out: EC50) was 652 nM, the EC50 ([3]; read-out: pEC50 (converted)) was 661 nM and the IC50 [6] was 251 nM. It also gave a Ki [6] of 191 nM.

For `CC(C)C[C@@H]1NC(=O)[C@H](Cc2ccccc2)NC(=O)CNC(=O)[C@H](NC(=O)[C@@H](N)Cc2ccc(O)cc2)CCCN/C(N)=N\CCC[C@@H](C(N)=O)NC1=O`, the Ki [2] was over 500 nM, the Ratio Ki [4] was 5.9 and the IC50 [5] was 25.1 nM. The Ki [5] was 18.4 nM, the EC50 ([3]; read-out: EC50) was 3010 nM and the IC50 [6] was 145 nM. It also gave a Ki [6] of 108 nM.
